Assay results gathered from unrelated publications.
Each line is one published result; the experiments were not run side by side.
Observed: metabolic stability

CCN(CC)CCNC(=O)c1c(C)[nH]c(/C=C2\C(=O)Nc3ccc(F)cc32)c1C gave a half-life of 12.8 min (mouse, liver microsomes; 1 µM, pH 7.4).
With CCCCOC(=O)NS(=O)(=O)c1sc(CC(C)C)cc1-c1ccc(OC(F)(F)F)c(Cn2ccnc2)c1 the half-life was 103 min (mouse, liver microsomes; 1 µM, pH 7.4).
The half-life of O=S(=O)(Nc1cccc(-c2nnn[nH]2)c1)c1ccc(F)c(F)c1 is reported as 346 min (mouse, liver microsomes).
O=C(Nc1ccc(CN2CCOCC2)c(C(F)(F)F)c1)c1ccc(C#Cc2cccc3cnccc23)cn1 gave a half-life of 13.4 min (mouse, liver microsomes).
CCOC(=O)C1=C(C)N/C(=C/c2cc(C)n(-c3ccc(SC(F)(F)F)cc3)c2C)C1=O gave a half-life of 23 min (mouse, liver microsomes; 1 µM).
With COc1cc2[nH]c(C#N)cc2c(C)c1CN1CCC(Nc2ncnc3sc(CC(F)(F)F)cc23)CC1 the half-life was > 30 min (CD-1 mouse, liver microsomes; 1 µM, pH 7.4).
The half-life of CC(C)Oc1cccc(-c2cnc(N3CCC(C(N)=O)CC3)s2)c1 is reported as > 30 min (mouse, liver microsomes; 1 µM).
O=c1ccc2ccc(O)cc2o1 gave a half-life of 4.71 min (mouse, liver S9; 2 µM, pH 7.4).
The half-life of CCS(=O)(=O)Nc1cccc(-c2cn(C)c(=O)c3ccccc23)c1 is reported as 11 min (mouse, liver microsomes).
N=c1c2c(-c3ccccc3)c(-c3ccccc3)n(Cc3ccccc3)c2ncn1[C@H]1CC[C@H](O)CC1 gave a half-life of > 120 min (male CD-1 mouse, liver microsomes; 1 µM, pH 7.4).
The half-life of C=CC(=O)Nc1cccc(-n2nc3c(=O)[nH]nc(N)c3c2-c2oc3ccc(C)cc3c2C)c1 is reported as 134 min (nude mouse, blood; 1 µM, whole blood).
With CCOC(=O)C1=C(C)N/C(=C/c2cc(C)n(Cc3ccc(C(F)(F)F)cc3)c2C)C1=O the half-life was 17 min (mouse, liver microsomes; 1 µM).
CC(C)NCC(O)COc1cccc2ccccc12 (stereo not shown) gave a half-life of 11.5 min (mouse, liver microsomes; 1 µM).
For CNC(=O)[C@H](Cc1c[nH]cn1)NC(=O)CN(CC(=O)O)Cc1ccccc1, the half-life was > 40 min (male mouse, liver microsomes; 1 µM, pH 7.4).
O=C(Nc1ccc(Cl)c(Cl)c1)c1ccc(N2CCNCC2)c([N+](=O)[O-])c1 has a half-life of > 110 min (CD-1 mouse, liver microsomes; 1 µM, pH 7.4).
For C/C(=N\OCCN)c1cccc(C(C)(C)NC(=O)Nc2ccc(Cl)c([N+](=O)[O-])c2)c1, the half-life was > 120 min (mouse, liver microsomes).
The half-life of CCOC(=O)C1=C(C)N/C(=C/c2cc(C)n(-c3ccc(N4CCOCC4)cc3)c2C)C1=O is reported as 57 min (mouse, liver microsomes; 1 µM).
For CC[C@@H]1C=CC(=O)O[C@@H]1C[C@@H](O)[C@H](C)[C@H](O)[C@@H](C)Cc1ccc(F)cc1, the half-life was 3 min (mouse, liver microsomes).
O=C(N[C@H](Cc1c[nH]c2ccccc12)C(=O)Nc1ccncc1)c1ccc(-c2cccc(F)c2)cc1F has a half-life of 27 min (mouse, liver microsomes).
CCOC(=O)C1=C(C)N/C(=C/c2cc(C)n(-c3ccc(F)cc3F)c2C)C1=O gave a half-life of 23 min (mouse, liver microsomes; 1 µM).
With CCNc1nc2c(c(N3CC(=O)Nc4cc(OC)ccc43)n1)CCC2 the half-life was 5.7 min (mouse, liver microsomes).
The half-life of COc1cc2c(cc(C#N)n2Cc2cn[nH]c2)c(C)c1CN1CCC(Nc2ncnc3sc(CC(F)(F)F)cc23)CC1 is reported as > 30 min (CD-1 mouse, liver microsomes; 1 µM, pH 7.4).
With C=CC(=O)Nc1cc(OC)c(N2CCC[C@@H](Nc3ncc(Cl)c(-c4c[nH]c5ccccc45)n3)C2)cc1C the half-life was 4.3 min (mouse, liver microsomes).
O=C(CC1Cc2ccccc2C1)N[C@H](CN1CCCC1)[C@H](O)c1ccc2c(c1)OCCO2 gave a half-life of 2.5 min (mouse, liver microsomes).
O=S(=O)(Nc1cccc(-c2nnn[nH]2)c1)c1cc(Cl)c(Cl)cc1Cl gave a half-life of 48 min (mouse, liver microsomes).
With CN1CCN(Cc2cc(CNC3(c4ccccc4F)CCCC3)ccc2O)CC1 the half-life was 12 min (mouse, liver microsomes; 4.6 µM, pH 7.5).
With CN(C)CCN1CCN(c2nc(NCc3cccc(Cl)c3)c3cc(-c4ccc(=O)n(C)c4)ccc3n2)CC1 the half-life was 53 min (mouse, liver microsomes).
CCOC(=O)C1=C(C)N/C(=C/c2cc(C)n(-c3cccnc3)c2C)C1=O gave a half-life of 21 min (mouse, liver microsomes; 1 µM).
O=C(Nc1ccccc1)C1CCN(c2ncc(-c3ccc4c(c3)OCCCO4)s2)CC1 has a half-life of < 10 min (mouse, liver microsomes; 1 µM).
The half-life of O=c1ccc2ccccc2o1 is reported as 72 min (mouse, liver microsomes; 50 µM, pH 7.4).
CCOC(=O)C1=C(C)N/C(=C/c2cc(CC)n(-c3ccccc3C(F)(F)F)c2CC)C1=O gave a half-life of 12 min (mouse, liver microsomes; 1 µM).
For O=C1CCN(C(=O)Nc2ccc(F)c(C(F)F)c2)[C@@H]2CCCC[C@H]12, the half-life was > 32 min (mouse, liver microsomes).
The half-life of O=S(=O)(Nc1cccc(-c2nnn[nH]2)c1)c1cc(C(F)(F)F)cc(C(F)(F)F)c1 is reported as 535 min (mouse, liver microsomes).
With O=C(O)CN(CCCc1ccccc1)CC(=O)N[C@H](CO)Cc1c[nH]cn1 the half-life was > 40 min (male mouse, liver microsomes; 1 µM, pH 7.4).
O=C(OC(C(F)(F)F)C(F)(F)F)N1CCc2ccccc2C1 gave a half-life of 4 min (mouse, liver microsomes).
The half-life of COC(=O)c1csc(C(=O)c2c[nH]c3ccccc23)n1 is reported as 11 min (mouse, liver microsomes).
With CCOC(=O)C1=C(C)N/C(=C/c2cc(C)n(-c3ccc(Cl)cc3)c2C)C1=O the half-life was 24 min (mouse, liver microsomes; 1 µM).
For Cc1ccc(S(=O)(=O)Nc2cccc(-c3nnn[nH]3)c2)cc1C(F)(F)F, the half-life was 38 min (mouse, liver microsomes).
CO[C@@H](C[C@H]1C(C)=CC[C@@H]2[C@]3(C)C[C@H](O[C@@H]4O[C@@H](C)[C@H](OC(=O)c5cccc(O)c5)[C@@H](O[C@@H]5O[C@H](CO)[C@@H](O)[C@H](O)[C@H]5NC(C)=O)[C@H]4O)[C@@H](O)C(C)(C)[C@H]3CC[C@]21C)[C@H](N)C(=O)O.O=C(O)C(F)(F)F gave a half-life of 296 min (mouse, hepatocytes; 1 µM).
CC[C@@H]1C=CC(=O)O[C@@H]1C[C@@H](OC)[C@H](C)[C@H](OC)[C@@H](C)Cc1ccc(F)cc1 has a half-life of < 2.3 min (mouse, liver microsomes).
For N=C(N)N1CC=C(c2coc(C(=O)Nc3ccc(C4=CCN(C(=N)N)CC4)c(F)c3)c2)CC1, the half-life was > 60 min (CD-1 mouse, liver microsomes; 1 µM).
Cc1ccc(-n2sc3ccccc3c2=O)cc1 has a half-life of < 60 min (mouse, liver microsomes).
The half-life of Fc1ccc([C@@H]2CCNC[C@H]2COc2ccc3c(c2)OCO3)cc1 is reported as 24 min (CD-1 mouse, liver microsomes; 1 µM, pH 7.4).
The half-life of COc1ccc2cc(C(=O)Nc3ccc4c(c3)CN(C3CCC(=O)NC3=O)C4=O)ccc2c1 (stereo not shown) is reported as 180 min (mouse, liver microsomes; 2 µM).
CCCCOC(=O)NS(=O)(=O)c1sc(CC(C)C)cc1-c1ccc2c(c1)CN(C(C)=O)CC2 has a half-life of 2.2 min (mouse, liver microsomes; 1 µM, pH 7.4).
With CCCN(C)Cc1cc(-c2[nH]c3cccc(F)c3c(=O)c2C)ccc1Cc1ccc(OC(F)(F)F)cc1 the half-life was 3.47 min (mouse, liver microsomes).
With NC1(c2ccc(-c3nc4ccn5c(=O)[nH]nc5c4cc3-c3ccccc3)cc2)CCC1 the half-life was 85.8 min (CD-1 mouse, liver microsomes; 1 µM, pH 7.4).
For O=S(=O)(Nc1cccc(-c2nnn[nH]2)c1)c1ccc(Cl)c(Cl)c1Cl, the half-life was 192 min (mouse, liver microsomes).
The half-life of CCOC(=O)NS(=O)(=O)c1sc(CC(C)C)cc1-c1ccc2c(c1)CN(C(=O)OCC)C2 is reported as 2.1 min (mouse, liver microsomes; 1 µM, pH 7.4).
CCOC(=O)C1=C(C)N/C(=C/c2cc(C)n(-c3cccc(OC)c3)c2C)C1=O has a half-life of 12 min (mouse, liver microsomes; 1 µM).
For CNC(=O)c1ccccc1Nc1cc(Nc2cc(C)c(C3CCN(CCCCCCNC(=O)COc4cccc5c4C(=O)N(C4CCC(=O)NC4=O)C5=O)CC3)cc2OC(C)C)ncc1C(F)(F)F (stereo not shown), the half-life was 27 min (mouse, liver microsomes).
With CNC(=O)[C@H](Cc1c[nH]cn1)NC(=O)CN(CCCc1ccccc1)CC(=O)O the half-life was > 40 min (male mouse, liver microsomes; 1 µM, pH 7.4).
C=CC(=O)Nc1ccc(N2CCC[C@@H](Nc3ncc(Cl)c(-c4c[nH]c5ccccc45)n3)C2)c(F)c1 gave a half-life of 7.6 min (mouse, liver microsomes).
CCCCOC(=O)NS(=O)(=O)c1sc(CC(C)C)cc1-c1ccc2c(c1)CN(C(C)=O)C2 has a half-life of 1.8 min (mouse, liver microsomes; 1 µM, pH 7.4).
With NC(=O)C1CCN(c2nnc(-c3ccc4c(c3)OCCCO4)s2)CC1 the half-life was > 30 min (mouse, liver microsomes; 1 µM).
